Screening results as filed in PubChem BioAssay.
An excerpt weighted towards active compounds, which were near 3.1% of everything screened.
HIV Env fusion: inhibitors of HIV Env-mediated cell fusion | inhibition, % at 12.3 µM | 1.1% of 360,000 active | HeLa-JRFL Env/CEM21 cell fusion, luciferase | AID 651610;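 active = mean replicate inhibition score of at least 50 and every replicate individually at or above 50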;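 also: 0% = plate neutral controls and 100% = maraviroc near 300 nM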
FN deposit inh: fibronectin deposition inhibition; inhibition, % at 12.6 µM; 0.086% of 350,000 active; AH1F fibroblasts, Alexa488-fibronectin deposition fluorescence, overnight;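 active = mean inhibition across replicates of 30% or more, regardless of how many single replicates reach that level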;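 also: positive control wells lacked labelled fibronectin entirely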
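Assay system: AH1F fibroblast monolayer, labelled fibronectin deposition. Amount: 10000 cells per well. Also added: labelled fibronectin 24 nM. Compound: single-point pinned compound. Incubation: cell attachment 1 h, compound and FN exposure overnight. Detection: fluorescence after three HBSS washes, excitation 485 nm, emission 525 nm. Read-out: inhibition of fibronectin deposition signal.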
PAX8 inh HTS: lowers PAX8-driven luciferase in RMG-I cells. 1.2% of 360,000 active. inhibition, % at 12.6 µM. RMG-I TPO-luciferase reporter, SteadyGlo, 24 h;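 active = mean replicate inhibition at least 60% with every replicate also reaching 60%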;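 also: luciferase light reporting Pax8 driven TPO promoter activity; plate controls were median of neutral control wells for no effect and mitoxantrone controls for full effect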
FGF22 binding: FGF22 (human) thermal shift binding; Q9HCT0; recombinant FGF22 thermal shift, SYPRO orange fluorescence; percent of sucrose octasulfate shift, DMSO zero; 1.5% of 340,000 active; AID 651658; activity (Tm shift, normalised), % at 9.99 µM;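 active = mean Tm shift, scaled 0 neutral to 100 positive control, at about 1.3% or above, every replicate too, limit read from the data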
Target sequence (Q9HCT0 whole entry, looked up): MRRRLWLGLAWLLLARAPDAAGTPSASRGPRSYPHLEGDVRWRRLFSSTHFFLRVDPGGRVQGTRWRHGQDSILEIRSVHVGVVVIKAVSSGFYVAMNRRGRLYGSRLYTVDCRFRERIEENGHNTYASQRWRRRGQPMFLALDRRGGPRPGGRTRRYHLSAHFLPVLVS
EWS-Fli inh: blocks EWS/Fli oncoprotein-driven transcription | inhibition, % at 12.6 µM | A673 NR0B1-luciferase reporter, viability-normalised | 0.67% of 350,000 active;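 active = mean inhibition of at least 50% after viability correction, with every replicate also passing that limit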;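 also: firefly luciferase signal divided by Alamar Blue viability fluorescence both relative to DMSO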
PGC1a acetyl inh: lowers PGC1a acetylation signal in U2OS cells | AlphaScreen anti-acetyl-lysine; with virally co-expressed GCN5 acetyltransferase | inhibition, % at 15.6 µM | 0.17% of 350,000 active | AID 651687;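 active = every replicate shows inhibition of at least 40%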;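 also: 0% = neutral control wells and 100% = positive control wells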
Starred values were filed as active, the others as inactive; ! = repeats disagree; [ ] = remark or other dose.

How did O=C(O)[C@H]1[C@H](CO)[C@H]2Cn3c(ccc(-c4ccccc4F)c3=O)[C@@H]1N2C(=O)Nc1ccccc1 do in these assays?
FGF22 binding: 0; EWS-Fli inh: -1

What do the screens show for `Cc1ccc(/C=C2\C(=O)NC(=O)N(CC3CCCO3)C2=O)s1` (centres undefined)?
HIV Env fusion: -9; FN deposit inh: 9; PAX8 inh HTS: -48; FGF22 binding: -1; EWS-Fli inh: -4; PGC1a acetyl inh: 10

What do the screens show for `OC[C@@H]1Nc2ccc(C#Cc3cccnc3)cc2[C@H]2NCC[C@@H]12`?
FN deposit inh: -4

Results for CN1C(=O)C(=Cc2ccc(SC3CCCCC3)o2)C(=O)N(C)C1=O ?
HIV Env fusion: 11; FN deposit inh: -2; PAX8 inh HTS: -11; FGF22 binding: 43*; EWS-Fli inh: 3; PGC1a acetyl inh: 14

Results for OC(c1ccccc1)(c1ccccc1)C1CN2CCC1CC2 (centres undefined) ?
HIV Env fusion: -6; FN deposit inh: -11; PAX8 inh HTS: -2; FGF22 binding: 44*; EWS-Fli inh: -3

Results for Cc1ccccc1-c1ccc([C@H]2[C@@H](CO)N3CCCCN(C(=O)Cc4ccccn4)C[C@H]23)cc1 ?
PAX8 inh HTS: -17; FGF22 binding: 0; EWS-Fli inh: 10; PGC1a acetyl inh: -6

Results for CC(=O)OC1(C)CC(C)C(=O)C(C(O)CC2CC(=O)NC(=O)C2)C1 (centres undefined) ?
FGF22 binding: 0; EWS-Fli inh: 43; PGC1a acetyl inh: 93*

How did COc1cc2c(c(OC)c1O)-c1ccc(OC)c(=O)cc1C(NC(=O)C(F)(F)F)CC2 (centres undefined) do in these assays?
HIV Env fusion: -111; FN deposit inh: 0; PAX8 inh HTS: 80*; FGF22 binding: 0; EWS-Fli inh: 37

What do the screens show for `COc1cc2c(cc1O)C[C@H]1NCCc3cc4c(c-2c31)OCO4`?
HIV Env fusion: 2; FN deposit inh: -11; PAX8 inh HTS: 86*; FGF22 binding: 0; EWS-Fli inh: 20; PGC1a acetyl inh: 23

How did c1ccc2c[n+](CCCCCCCCCC[n+]3ccc4ccccc4c3)ccc2c1 do in these assays?
HIV Env fusion: inconclusive; FN deposit inh: -11; PAX8 inh HTS: 81*; FGF22 binding: 0; EWS-Fli inh: 20

Results for COc1cccc(-c2ccc3n(c2=O)C[C@H]2[C@H](CO)[C@@H](C(=O)O)[C@@H]3N2Cc2ccccc2F)c1 ?
HIV Env fusion: 11[16.7 µM]; PAX8 inh HTS: -7; EWS-Fli inh: -2

What do the screens show for `O=C(NC[C@H]1CC[C@H]2[C@H](CN2Cc2cccnc2)O1)C1CC1`?
HIV Env fusion: -3[16.7 µM]; PAX8 inh HTS: -34; EWS-Fli inh: -8; PGC1a acetyl inh: 2

What do the screens show for `O=C(NN=Cc1ccc(N(CCCl)CCCl)cc1)c1cc(=O)[nH]c(=O)[nH]1`?
HIV Env fusion: inconclusive; FN deposit inh: 2; PAX8 inh HTS: 1; FGF22 binding: 44*; EWS-Fli inh: -26; PGC1a acetyl inh: 5

Results for C[C@]12CC[C@H](O)CC1=CCC1C2CC[C@@]2(C)C1C[C@@H](O)[C@@H]2O (some centres undefined) ?
HIV Env fusion: 19; FN deposit inh: 5; PAX8 inh HTS: 7; FGF22 binding: 0; EWS-Fli inh: 13; PGC1a acetyl inh: 0

What do the screens show for `CC[n+]1c(-c2ccccc2)c2cc(N)ccc2c2ccc(N)cc21`?
HIV Env fusion: 8; FN deposit inh: 3; PAX8 inh HTS: 110*; FGF22 binding: -1; EWS-Fli inh: 13

Results for Cc1ccc(OC(=O)N(C)C[C@H]2OCc3ccccc3-c3c(n(C)c4ccccc34)C(=O)N([C@H](C)CO)C[C@@H]2C)cc1 ?
FN deposit inh: 4; PAX8 inh HTS: 46; EWS-Fli inh: 3

Results for C/C=C/c1ccc(C2[C@H]3CNC[C@@H]2N3CC2CCCCC2)cc1 (some centres undefined) ?
FN deposit inh: 3; PAX8 inh HTS: -4; EWS-Fli inh: 76*; PGC1a acetyl inh: -3
